Measured values as given in ChEMBL document CHEMBL1208693, “Synthesis and evaluation of novel antifungal agents-quinoline and pyridine amide derivatives” (2010).
Converted amounts (≈) assume the structure as drawn.

Assays:
Type in all cases: functional
Candida albicans [1] = test: Ratio of compound MIC to Amphotericin B MIC for Candida albicans E81022
Candida albicans [2] = test: Antifungal activity against Candida albicans E81022 after 2 days by broth-microdilution method; settings: E81022, 48 h
In short: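 Yeast broth microdilution following CLSI M27-A3, slightly modified. Cells were subcultured in Sabouraud dextrose broth at 35 °C for 1–2 days, then inoculated at 2×10^3–2×10^4 cells/mL. Compounds in twofold DMSO dilutions gave final concentrations of 0.05–200 µg/mL; the control was 1% DMSO. Incubation was 35 °C for 2 days. MIC was the lowest concentration with a visually prominent turbidity drop relative to control.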

Saccharomyces cerevisiae [3] = test: Ratio of MIC for Saccharomyces cerevisiae KE744 to Saccharomyces cerevisiae KE743 overexpressing GWT1
In short: (§1)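 Broth microdilution (modified CLSI M27-A3) on S. cerevisiae KE743 (control) and KE744 (GWT1 overexpressed from GAPDH promoter), precultured in SD ura- at 30 °C for 1–2 days. Inoculum 2 × 10^3–2 × 10^4 cells/ml. Twofold dilutions at 0.05–200 µg/mL final, from DMSO; 1% DMSO control. Incubated 30 °C, 2 days. MIC is the lowest concentration with a prominent visual turbidity decrease; KE744/KE743 MICs compared.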

Saccharomyces cerevisiae [4] = test: Antifungal activity against Saccharomyces cerevisiae KE744 after 2 days by broth-microdilution method; settings: KE744, 48 h
In short: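 S. cerevisiae strain overexpressing GWT1 from the GAPDH promoter, grown in SD ura- medium at 30 °C for 1–2 days. Modified CLSI broth microdilution used 2×10^3–2×10^4 cells/mL. Final compound concentrations were 0.05–200 µg/mL from twofold DMSO dilutions, with 1% DMSO as control. Incubation was 30 °C for 2 days. MIC was the lowest concentration visibly and prominently reducing turbidity versus control.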

Aspergillus fumigatus = test: Antifungal activity against Aspergillus fumigatus Tsukuba after 2 days by broth-microdilution method; settings: 48 h
In short: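 CLSI M38-A2 broth microdilution, slightly modified. Conidia came from a one-week PDA culture at 35 °C and were stored at −80 °C. Inoculum was 2×10^3–2×10^4 conidia/mL. Compounds were serially twofold diluted from DMSO stock to final concentrations of 0.05–200 µg/mL; the control was 1% DMSO. Plates were incubated at 35 °C for 2 days. MIC was the lowest concentration giving a visually prominent turbidity decrease versus control.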

Saccharomyces cerevisiae [5] = test: Antifungal activity against Saccharomyces cerevisiae KE743 […] after 2 days by broth-microdilution method; settings: KE743, 48 h; in short: as §1

Compound | Ratio (Candida albicans [1]) | MIC (Candida albicans [2]) [µg/mL] | Ratio (Saccharomyces cerevisiae [3]) | MIC (Saccharomyces cerevisiae [4]) [µg/mL] | MIC (Aspergillus fumigatus) [µg/mL] | MIC (Saccharomyces cerevisiae [5]) [µg/mL]
Nc1ncccc1C(=O)NCc1ccc(Oc2cccc(F)c2)s1 | 2 | 0.05 (≈ 0.146 µM) | 128 | 12.5 (≈ 36.4 µM) | 0.78 (≈ 2.27 µM) | 0.1 (≈ 0.291 µM)
Nc1ccc(C(=O)NCc2ccc(Oc3ccc(F)cc3)s2)c(N)n1 | 2 | 0.39 (≈ 1.09 µM) | 16 | 12.5 (≈ 34.9 µM) | 0.78 (≈ 2.18 µM) | 0.78 (≈ 2.18 µM)
OC(Cn1cncn1)(Cn1cncn1)c1ccc(F)cc1F [FLUCONAZOLE] |  | 0.39 (≈ 1.27 µM) | 1 | 6.25 (≈ 20.4 µM) |  | 6.25 (≈ 20.4 µM)
O=C(NCc1ccc(Oc2cccc(F)c2)s1)c1ccc2ncccc2c1 | 2 | 0.1 (≈ 0.264 µM) | 128 | 3.13 (≈ 8.27 µM) | 1.56 (≈ 4.12 µM) | 0.025 (≈ 0.0661 µM)
Nc1ccc(C(=O)NCc2ccc(Oc3cccc(F)c3)s2)cn1 |  | 1.56 (≈ 4.54 µM) | >8 | > 12.5 |  | 1.56 (≈ 4.54 µM)
Nc1ccc(C(=O)NCc2ccc(Oc3ccccc3)s2)c(N)n1 | 2 | 0.78 (≈ 2.29 µM) | >8 | > 12.5 | 1.56 (≈ 4.58 µM) | 1.56 (≈ 4.58 µM)
CCCCc1ccc(Cc2nccc3ccccc23)cc1 |  | 1.56 (≈ 5.66 µM) |  |  |  | 
O=C(NCc1ccc(Oc2ccccc2)s1)c1cnc2[nH]ccc2c1 | 2 | 0.39 (≈ 1.12 µM) | >64 | > 12.5 | 3.13 (≈ 8.96 µM) | 0.2 (≈ 0.572 µM)
Nc1ncccc1C(=O)NCc1ccc(Cc2ccccc2)s1 | 2 | 0.05 (≈ 0.155 µM) |  |  | 0.78 (≈ 2.41 µM) | 
C[C@@H]1[C@H](O)[C@@H](C)/C=C/C=C/C=C/C=C/C=C/C=C/C=C/[C@H](O[C@@H]2O[C@H](C)[C@@H](O)[C@H](N)[C@@H]2O)C[C@@H]2O[C@](O)(C[C@@H](O)C[C@@H](O)[C@H](O)CC[C@@H](O)C[C@@H](O)CC(=O)O[C@H]1C)C[C@H](O)[C@H]2C(=O)O [AMPHOTERICIN B] |  | 1.56 (≈ 1.69 µM) | 1 | 0.78 (≈ 0.844 µM) | 0.78 (≈ 0.844 µM) | 0.78 (≈ 0.844 µM)
